From ChEMBL document CHEMBL3526018, “Metabolites of PPI-2458, a selective, irreversible inhibitor of methionine aminopeptidase-2: structure determination and in vivo activity” (Drug Metab Dispos, 2013)
Calls of active or inactive are those of the source. The calls are words filed in the database; no cut-off is given here.

What was measured:
Cytochrome P450 3A4 [1] = molecular target: T1, Cytochrome P450 3A4 (Homo sapiens, UniProt P08684); test: Inhibition of CYP3A4 activity in human liver microsomes assessed as dibenzo fluuorescene oxidation up to 40 uM; type: ADME
T1 sequence (P08684 whole entry): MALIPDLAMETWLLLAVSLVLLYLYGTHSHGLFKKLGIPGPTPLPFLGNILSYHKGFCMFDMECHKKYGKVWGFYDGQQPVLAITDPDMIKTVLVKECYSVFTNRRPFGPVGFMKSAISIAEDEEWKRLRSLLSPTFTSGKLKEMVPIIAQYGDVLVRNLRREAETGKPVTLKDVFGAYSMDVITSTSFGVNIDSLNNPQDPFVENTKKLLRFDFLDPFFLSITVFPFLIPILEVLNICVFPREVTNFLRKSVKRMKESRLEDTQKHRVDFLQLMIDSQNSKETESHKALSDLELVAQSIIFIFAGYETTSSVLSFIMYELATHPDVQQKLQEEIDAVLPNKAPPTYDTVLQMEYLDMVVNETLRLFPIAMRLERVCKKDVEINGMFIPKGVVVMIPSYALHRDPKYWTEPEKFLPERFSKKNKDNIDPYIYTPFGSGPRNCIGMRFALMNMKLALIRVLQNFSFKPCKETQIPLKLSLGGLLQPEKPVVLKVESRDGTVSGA

Cytochrome P450 3A4 [2] = molecular target: T1, Cytochrome P450 3A4; test: Inhibition of CYP3A4 activity in human liver microsomes using midazolam as a substrate by LC/MS analysis; type: ADME
[3] = Tmax in non-Hodgkin lymphoma patient at 15 mg, po alternate days for 21 days; type: ADME, organism-based; details: human, in vivo
How it was run: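 Non-Hodgkin lymphoma patients given oral capsules every other day for 21 days. Plasma sampled predose and at 15, 30 min and 1, 2, 3, 4, 6, 8, 24, 48 h after the first dose. Protein precipitated, extract reconstituted, parent and metabolites quantified by validated LC-MS/MS. CL/F and Vss/F derived from the administered dose.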

[4] = AUC (0 to t hrs) in non-Hodgkin lymphoma patient at 15 mg, po alternate days for 21 days; type: ADME, organism-based; details: human, in vivo
How it was run: (§1)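 Oral PPI-2458 given every other day to lymphoma patients. Plasma sampled pre-dose and at 15 min, 30 min, 1, 2, 3, 4, 6, 8, 24 and 48 h after the first dose. Parent and metabolites were measured by LC-MS/MS after protein precipitation, evaporation and reconstitution. CL/F was computed only for parent and summed analytes. For metabolites, t1/2 is an apparent first-phase value.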

[5] = Half life in non-Hodgkin lymphoma patient at 15 mg, po alternate days for 21 days; type: ADME, organism-based; details: human, in vivo; how it was run: as §1
Liver microsome [6] = test: Metabolic stability in human liver microsomes assessed as retention time of ((3R,4S,5S,6R)-4-((2R,3R)-3-(((S)-3,3-dimethyloxiran-2-yl)methyl)-2-methyloxiran-2-yl)-5-methoxy-1-oxaspiro[2.5]octan-6-yl ((R)-1-amino-3-methyl-1-oxobutan-2-yl)carbamate) at 5 mM by LC/MS analysis; type: ADME; details: 5000 µM
Liver [7] = test: Metabolic stability in mouse liver microsomes assessed as retention time of ((3R,4S,5S,6R)-4-((2R,3R)-3-(((S)-3,3-dimethyloxiran-2-yl)methyl)-2-methyloxiran-2-yl)-5-methoxy-1-oxaspiro[2.5]octan-6-yl ((R)-1-amino-3-methyl-1-oxobutan-2-yl)carbamate) at 5 mM by LC/MS analysis; type: ADME; details: 5000 µM
How it was run: (§2)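 Liver microsomes (pooled male/female) in 100 mM KPO4 pH 7.4 with PPI-2458 (5 mM stock), pre-incubated 5 min at 37°C, then 10 mM NADPH added; 20 min at 37°C with shaking. Time-zero and no-NADPH controls. Quenched with CH3CN; supernatant dried and redissolved in water. Analysed by LC-MS, ESI+ full scan 300–800 amu, C18 column, 10→50% B gradient.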

Rattus norvegicus [8] = test: Inhibition of MetAP2 level in Sprague-Dawley rat whole blood assessed as free enzyme level at 0.3 mg/kg, po by ELISA; type: functional, organism-based; set-up: dose 0.3 mg/kg
How it was run: (§3)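 Male Sprague-Dawley rats (200-225 g, n=3 per group) were dosed once IV at 0.3 mg/kg or PO at 0.3 or 3.0 mg/kg, in 11% HPCD in water. Blood, liver, lung, thymus and pooled non-mesenteric lymph nodes were taken at ~24 h and lysed or homogenized with NP-40. Free MetAP2 was measured by ELISA and expressed as % of vehicle.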

Rattus norvegicus [9] = test: Inhibition of MetAP2 level in Sprague-Dawley rat liver assessed as free enzyme level at 3 mg/kg, po by ELISA; type: functional, organism-based; set-up: dose 3 mg/kg; how it was run: as §3
Liver [10] = test: Metabolic stability in mouse liver microsomes assessed as retention time of ((3R,4S,5S,6R)-5-methoxy-4-((2R,3R)-2-methyl-3-(3-methylbut-2-en-1-yl)oxiran-2-yl)-1-oxaspiro[2.5]octan-6-yl ((R)-1-amino-3-hydroxy-3-methyl-1-oxobutan-2-yl)carbamate) at 5 mM by LC/MS analysis; type: ADME; details: 5000 µM; how it was run: as §2
Liver [11] = test: Metabolic stability in mouse liver microsomes assessed as retention time of ((3R,4S,5S,6R)-4-((2R,3R)-3-(((R)-3,3-dimethyloxiran-2-yl)methyl)-2-methyloxiran-2-yl)-5-methoxy-1-oxaspiro[2.5]octan-6-yl ((R)-1-amino-3-methyl-1-oxobutan-2-yl)carbamate) at 5 mM by LC/MS analysis; type: ADME; details: 5000 µM; how it was run: as §2
Liver microsome [12] = test: Metabolic stability in rat liver microsomes assessed as retention time of ((3R,4S,5S,6R)-5-methoxy-4-((2R,3R)-2-methyl-3-(3-methylbut-2-en-1-yl)oxiran-2-yl)-1-oxaspiro[2.5]octan-6-yl ((R)-1-amino-3-hydroxy-3-methyl-1-oxobutan-2-yl)carbamate) at 5 mM by LC/MS analysis; type: ADME; details: 5000 µM; how it was run: as §2
Liver microsome [13] = test: Metabolic stability in rat liver microsomes assessed as retention time of ((3R,4S,5S,6R)-4-((2R,3R)-3-(((R)-3,3-dimethyloxiran-2-yl)methyl)-2-methyloxiran-2-yl)-5-methoxy-1-oxaspiro[2.5]octan-6-yl ((R)-1-amino-3-methyl-1-oxobutan-2-yl)carbamate) at 5 mM by LC/MS analysis; type: ADME; details: 5000 µM; how it was run: as §2
CYP3A5 (Homo sapiens) [14] = test: Activity of human recombinant CYP3A5 assessed as ((3R,4S,5S,6R)-4-((2R,3R)-3-(((R)-3,3-dimethyloxiran-2-yl)methyl)-2-methyloxiran-2-yl)-5-methoxy-1-oxaspiro[2.5]octan-6-yl ((R)-1-amino-3-methyl-1-oxobutan-2-yl)carbamate) formation; details: recombinant enzyme
CYP3A5 (Homo sapiens) [15] = test: Ratio of Vmax to Km for human recombinant CYP3A5 assessed as ((3R,4S,5S,6R)-5-methoxy-4-((2R,3R)-2-methyl-3-(3-methylbut-2-en-1-yl)oxiran-2-yl)-1-oxaspiro[2.5]octan-6-yl ((R)-1-amino-3-hydroxy-3-methyl-1-oxobutan-2-yl)carbamate) formation; details: recombinant enzyme
CYP3A4 (Homo sapiens) = test: Ratio of Vmax to Km for human recombinant CYP3A4 assessed as ((3R,4S,5S,6R)-5-methoxy-4-((2R,3R)-2-methyl-3-(3-methylbut-2-en-1-yl)oxiran-2-yl)-1-oxaspiro[2.5]octan-6-yl ((R)-1-amino-3-hydroxy-3-methyl-1-oxobutan-2-yl)carbamate) formation; details: recombinant enzyme
CYP3A5 (Homo sapiens) [16] = test: Ratio of Vmax to Km for human recombinant CYP3A5 assessed as ((3R,4S,5S,6R)-4-((2R,3R)-3-(((R)-3,3-dimethyloxiran-2-yl)methyl)-2-methyloxiran-2-yl)-5-methoxy-1-oxaspiro[2.5]octan-6-yl ((R)-1-amino-3-methyl-1-oxobutan-2-yl)carbamate) formation; details: recombinant enzyme
CYP3A5 (Homo sapiens) [17] = test: Activity of human recombinant CYP3A5 assessed as ((3R,4S,5S,6R)-5-methoxy-4-((2R,3R)-2-methyl-3-(3-methylbut-2-en-1-yl)oxiran-2-yl)-1-oxaspiro[2.5]octan-6-yl ((R)-1-amino-3-hydroxy-3-methyl-1-oxobutan-2-yl)carbamate) formation per pmol of enzyme

- inhibition (INH) (Cytochrome P450 3A4 [1]): Not Active
- Ki (Cytochrome P450 3A4 [2]): 58 µM
- Tmax [3]: 0.6 h
- AUC(0-t) at 504 h [4]: 43.9 ng·h/mL
- half-life [5]: 1.6 h
- Drug metabolism (Liver microsome [6]): metabolite_detected
- Drug metabolism (Liver [7]): metabolite_detected
- Drug metabolism (Liver [10]): metabolite_detected
- Drug metabolism (Liver [11]): metabolite_detected
- Drug metabolism (Liver microsome [12]): metabolite_detected
- Drug metabolism (Liver microsome [13]): metabolite_detected
- Km (CYP3A5 (Homo sapiens) [14]): 17 µM
- Vmax/Km (CYP3A5 (Homo sapiens) [15]): 0.09 µL/min
- Vmax/Km (CYP3A4 (Homo sapiens)): 0.019 µL/min
- Vmax/Km (CYP3A5 (Homo sapiens) [16]): 0.17 µL/min
- Vmax (CYP3A5 (Homo sapiens) [17]): 1.58 pmol/min
Compound: CO[C@@H]1[C@H](OC(=O)N[C@@H](C(N)=O)C(C)C)CC[C@]2(CO2)[C@H]1[C@@]1(C)O[C@@H]1CC=C(C)C [PPI-2458]
- inhibition (Rattus norvegicus [8]): Active
- inhibition (Rattus norvegicus [9]): Active
